For data set [1], the target named is T1, BCRP (ABCG2) (Homo sapiens, UniProt Q9UNQ0).
T1 sequence (Q9UNQ0 whole entry): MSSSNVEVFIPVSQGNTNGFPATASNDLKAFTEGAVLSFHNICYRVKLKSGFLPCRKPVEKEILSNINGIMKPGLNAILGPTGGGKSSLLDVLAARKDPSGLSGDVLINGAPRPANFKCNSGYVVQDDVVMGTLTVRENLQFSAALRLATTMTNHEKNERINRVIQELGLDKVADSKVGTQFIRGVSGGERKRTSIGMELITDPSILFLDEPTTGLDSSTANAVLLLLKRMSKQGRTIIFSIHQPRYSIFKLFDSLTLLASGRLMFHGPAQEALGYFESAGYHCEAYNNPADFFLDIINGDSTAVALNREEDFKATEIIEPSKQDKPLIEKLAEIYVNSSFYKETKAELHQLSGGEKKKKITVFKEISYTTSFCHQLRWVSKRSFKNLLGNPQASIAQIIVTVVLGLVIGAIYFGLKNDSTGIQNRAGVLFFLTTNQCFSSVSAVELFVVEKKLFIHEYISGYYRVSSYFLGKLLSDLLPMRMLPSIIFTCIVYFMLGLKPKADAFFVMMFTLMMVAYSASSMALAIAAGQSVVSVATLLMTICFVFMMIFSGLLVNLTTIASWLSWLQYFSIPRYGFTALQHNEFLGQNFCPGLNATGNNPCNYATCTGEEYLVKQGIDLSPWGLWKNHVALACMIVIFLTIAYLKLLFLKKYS
The data set is described as follows: Potency index, ratio of IC50 for Ko143 to IC50 for compound against GFP-tagged human BCRP expressed in MDCK2 cells by Hoechst 33342 accumulation assay. Type of data set: cell-based. Conditions: MDCK2 cells expressing GFP-tagged human BCRP, probe Hoechst 33342, read-out: Ratio IC50; call rule not given here.

Data set [2] is described as follows: Intrinsic cytotoxicity against wild type MDCK2 cells assessed as reduction in cell viability after 72 hrs by MTT assay. Type of data set: cell-based, Canis lupus familiaris, MDCK-II. Particulars: dog. In a few lines: (§1)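 Cells are seeded at 3000/well and allowed to attach for 6 h at 37 °C, 5% CO2. They are then exposed to compound in medium, up to 100 μM final (DMSO ≤1.0%), for 72 h. Controls are medium alone (negative) and 10% DMSO (positive). MTT is added for 1 h, formazan is dissolved in DMSO, and absorbance is read at 570 nm minus 690 nm. Viability is expressed as % of the negative control, and GI50 comes from a variable-slope sigmoidal fit. n = 3, each in quadruplicate.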
Background: Tetrazolium assays rely on reduction of a dye to a coloured formazan, in cell work by metabolically active cells.

In data set [3] the target is T1, BCRP (ABCG2). The data set is described as follows: Inhibition of GFP-tagged human BCRP expressed in MDCK2 cells pre-incubated for 30 mins followed by Hoechst 33342 addition and further incubated for 120 mins by Hoechst 33342 accumulation assay relative to XR9577. Type of data set: cell-based, MDCK-II. Conditions: MDCK2 cells expressing GFP-tagged human BCRP, probe Hoechst 33342, read-out: Imax.

The nature of data set [4]: Solubility in water. Type of data set: physicochemical. Conditions: buffer.
Data set [5] deals with T2, Broad substrate specificity ATP-binding cassette transporter ABCG2 (Homo sapiens, UniProt Q9UNQ0).
T2 sequence (Q9UNQ0 whole entry): T1 sequence (Q9UNQ0 whole entry)
The experiment in a line: Inhibition of GFP-tagged human BCRP expressed in MDCK2 cells pre-incubated for 30 mins followed by Hoechst 33342 addition and further incubated for 120 mins by Hoechst 33342 accumulation assay. Type of data set: cell-based, MDCK-II. The method, boiled down: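 MDCK II cells stably carrying human BCRP cDNA C-terminally fused to GFP are washed in KHB, pH 7.4. About 30,000 cells/well are preincubated 30 min at 37 °C with compound up to 10 μM (DMSO ≤0.1%, methanol ≤5% for poorly soluble compounds). Hoechst 33342 is added from a 10 μM solution, and fluorescence (ex 355/em 460) is read every 60 s for 120 min. The steady-state mean (100–109 min) is fitted to a four-parameter logistic curve.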

Data set [6] can be described thus: Intrinsic cytotoxicity against BCRP expressing MDCK2 cells assessed as reduction in cell viability after 72 hrs by MTT assay. Type of data set: ADME, cell-based, Canis lupus familiaris, MDCK-II. Conditions: dog. In a few lines: as §1
Data set [7] can be described thus: Ratio of GI50 for wild type MDCK2 cells by MTT assay to IC50 for GFP-tagged human BCRP expressed in MDCK2 cells by Hoechst 33342 accumulation assay. Further details: species or system MDCK-II. In a few lines:
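Ratio of two values. […] Read at 570/690 nm as % of medium control; n = 3, each in quadruplicate. IC50 came from Hoechst 33342 accumulation in MDCK II BCRP-GFP cells: 2 h at 37 °C, steady-state fluorescence, four-parameter fit.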

A further data set concerns the target ABCB1 (P-gp) (Homo sapiens, UniProt P08183). The data set is described as follows: Inhibition of ABCB1 in human A2780adr cells at 10 uM pre-incubated for 30 mins followed by calcein AM addition and further incubated for 60 mins by calcein AM assay. Type of data set: cell-based, A2780 ADR. Particulars: probe calcein AM.
Data set [8] can be described thus: Solubility in DMSO. Type of data set: physicochemical.
The target of data set [9] is Multidrug resistance-associated protein 1 (Homo sapiens, UniProt P33527). The experiment in a line: Inhibition of MRP1 in human H69AR cells at 10 uM pre-incubated for 30 mins followed by calcein AM addition and further incubated for 60 mins by calcein AM assay. Conditions: 1 h.
Data set [10] concerns the target T2, Broad substrate specificity ATP-binding cassette transporter ABCG2. The data set is described as follows: Inhibition of human BCRP expressed in MDCK2 cells assessed as reversal of multidrug resistance by measuring increase in SN-38-induced cytotoxicity at 3 uM after 72 hrs by MTT assay. Conditions: mdck-ii. Type of data set: cell-based. In a few lines:
(§2)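 MDCK II BCRP cells are seeded at 3000/well and allowed to attach for 6 h at 37 °C, 5% CO2. They are then exposed to SN-38 (up to 100 μM) alone or together with 3 μM or 5 μM modulator for 72 h. MDCK II wild-type cells given SN-38 serve as the comparison. MTT is added for 1 h, formazan is dissolved in DMSO, and absorbance is read at 570 nm with 690 nm background.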

Data set [11] has the same target. The data set is described as follows: Inhibition of human BCRP expressed in MDCK2 cells assessed as reversal of multidrug resistance by measuring increase in SN-38-induced cytotoxicity at 5 uM after 72 hrs by MTT assay. In kind it is cell-based. Conditions: mdck-ii. In a few lines:
as §2

Multidrug resistance-associated protein 1, sequence (P33527 whole entry): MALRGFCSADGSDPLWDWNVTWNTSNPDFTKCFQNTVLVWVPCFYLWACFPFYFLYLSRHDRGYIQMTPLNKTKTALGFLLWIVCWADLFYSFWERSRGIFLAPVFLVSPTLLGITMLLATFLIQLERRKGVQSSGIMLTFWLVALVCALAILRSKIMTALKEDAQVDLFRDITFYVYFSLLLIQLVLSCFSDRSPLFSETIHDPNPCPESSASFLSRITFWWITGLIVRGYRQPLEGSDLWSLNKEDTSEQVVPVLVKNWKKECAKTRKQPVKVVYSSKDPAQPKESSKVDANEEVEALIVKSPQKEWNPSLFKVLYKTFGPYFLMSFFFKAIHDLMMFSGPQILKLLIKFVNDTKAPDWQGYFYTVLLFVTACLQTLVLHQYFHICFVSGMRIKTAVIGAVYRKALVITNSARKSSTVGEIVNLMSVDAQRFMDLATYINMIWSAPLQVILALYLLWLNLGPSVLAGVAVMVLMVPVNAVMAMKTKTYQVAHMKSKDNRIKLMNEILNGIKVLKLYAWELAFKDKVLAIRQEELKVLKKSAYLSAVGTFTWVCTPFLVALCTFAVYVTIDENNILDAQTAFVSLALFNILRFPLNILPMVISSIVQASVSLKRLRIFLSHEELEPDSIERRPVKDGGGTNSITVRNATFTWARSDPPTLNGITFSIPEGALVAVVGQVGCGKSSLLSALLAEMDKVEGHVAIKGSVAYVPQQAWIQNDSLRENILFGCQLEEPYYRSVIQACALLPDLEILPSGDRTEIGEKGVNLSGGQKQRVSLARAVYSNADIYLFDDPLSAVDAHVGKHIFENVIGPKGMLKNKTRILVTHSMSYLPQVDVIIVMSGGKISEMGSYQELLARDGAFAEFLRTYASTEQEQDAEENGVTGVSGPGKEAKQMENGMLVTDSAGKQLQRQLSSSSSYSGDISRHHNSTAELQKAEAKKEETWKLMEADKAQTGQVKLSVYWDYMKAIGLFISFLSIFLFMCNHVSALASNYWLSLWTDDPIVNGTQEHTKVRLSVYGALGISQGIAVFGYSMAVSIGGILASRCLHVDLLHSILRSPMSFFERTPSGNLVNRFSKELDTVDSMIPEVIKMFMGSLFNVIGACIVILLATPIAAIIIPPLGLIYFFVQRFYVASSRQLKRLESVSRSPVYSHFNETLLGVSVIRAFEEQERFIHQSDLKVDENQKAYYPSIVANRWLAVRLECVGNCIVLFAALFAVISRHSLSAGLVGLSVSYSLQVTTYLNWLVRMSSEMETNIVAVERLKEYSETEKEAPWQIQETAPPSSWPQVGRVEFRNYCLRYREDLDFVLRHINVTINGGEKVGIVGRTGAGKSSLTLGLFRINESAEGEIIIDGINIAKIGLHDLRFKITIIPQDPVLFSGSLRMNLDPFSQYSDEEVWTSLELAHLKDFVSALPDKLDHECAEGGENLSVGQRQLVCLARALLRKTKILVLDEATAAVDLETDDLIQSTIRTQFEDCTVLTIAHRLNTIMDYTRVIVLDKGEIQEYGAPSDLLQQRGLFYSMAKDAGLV
ABCB1 (P-gp), sequence (P08183 whole entry): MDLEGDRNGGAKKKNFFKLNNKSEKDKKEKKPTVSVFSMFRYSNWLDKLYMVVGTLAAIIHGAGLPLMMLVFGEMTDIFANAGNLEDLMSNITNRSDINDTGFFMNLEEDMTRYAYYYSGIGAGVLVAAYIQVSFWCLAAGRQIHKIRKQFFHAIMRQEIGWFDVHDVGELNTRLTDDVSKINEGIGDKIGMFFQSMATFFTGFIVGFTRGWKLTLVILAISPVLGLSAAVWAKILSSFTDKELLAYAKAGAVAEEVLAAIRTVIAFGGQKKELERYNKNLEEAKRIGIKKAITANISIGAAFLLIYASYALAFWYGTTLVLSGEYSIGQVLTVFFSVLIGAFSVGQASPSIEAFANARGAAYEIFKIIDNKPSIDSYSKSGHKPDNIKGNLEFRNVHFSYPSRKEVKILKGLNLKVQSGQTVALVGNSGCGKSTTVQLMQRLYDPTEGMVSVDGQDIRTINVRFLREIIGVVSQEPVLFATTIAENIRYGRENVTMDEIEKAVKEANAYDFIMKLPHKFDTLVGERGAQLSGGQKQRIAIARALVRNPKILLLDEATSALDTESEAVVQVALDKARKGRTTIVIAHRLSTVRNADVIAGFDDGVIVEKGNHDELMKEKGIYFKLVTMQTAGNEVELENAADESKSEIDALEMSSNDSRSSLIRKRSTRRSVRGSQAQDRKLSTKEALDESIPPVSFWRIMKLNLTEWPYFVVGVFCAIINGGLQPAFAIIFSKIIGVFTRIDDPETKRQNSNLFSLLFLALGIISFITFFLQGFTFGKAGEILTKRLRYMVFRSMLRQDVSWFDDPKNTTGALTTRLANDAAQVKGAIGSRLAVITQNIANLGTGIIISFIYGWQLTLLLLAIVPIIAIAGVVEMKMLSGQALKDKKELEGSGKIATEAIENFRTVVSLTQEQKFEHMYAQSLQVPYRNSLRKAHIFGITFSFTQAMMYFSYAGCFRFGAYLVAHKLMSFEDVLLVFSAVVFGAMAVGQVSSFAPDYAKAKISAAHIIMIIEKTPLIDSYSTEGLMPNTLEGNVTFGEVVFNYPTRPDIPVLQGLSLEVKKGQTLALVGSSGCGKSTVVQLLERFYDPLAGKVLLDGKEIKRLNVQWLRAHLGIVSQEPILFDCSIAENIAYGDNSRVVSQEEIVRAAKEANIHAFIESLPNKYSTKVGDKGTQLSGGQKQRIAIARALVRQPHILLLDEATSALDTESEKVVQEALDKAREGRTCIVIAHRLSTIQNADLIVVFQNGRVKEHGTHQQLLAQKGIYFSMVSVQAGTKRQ

`COc1ccc(C(=O)Nc2ccccc2-c2nnn(-c3ccc(C(F)(F)F)cc3)n2)cc1`: the selectivity ratio at BCRP (ABCG2) [1] amounted to 2. Also, the 50% growth inhibitory concentration (GI50) at 72 h in data set [2] was determined as 34.4 µM; in data set [6] it was 40.2 µM. In addition, the Emax at 2 h on BCRP (ABCG2) [3] was found to be 102%. Also, the results for the solubility result in data set [4] and in [8] were “Insoluble” and > 10 mM, respectively. In data set [5], this molecule had a 50% inhibitory concentration (IC50) of 0.073 µM. For the same molecule, the Ratio in data set [7] is given as 500. On ABCB1 (P-gp), the inhibition at 1 h, 10 µM is < 25%. Moreover, the “inhibition (INH)” value in data set [9] is listed as “Not Active”; in data set [10], “Active”; in data set [11], “Active”.
As for `CCCc1ccc(-n2nnc(-c3ccccc3NC(=O)c3ccc(OC)cc3)n2)cc1`, the selectivity ratio at BCRP (ABCG2) [1] was 2. For the same molecule, the concentration for 50% growth inhibition (GI50) at 72 h in data set [2] stood at 63.2 µM; in data set [6], 61.8 µM. At BCRP (ABCG2) [3], the Emax at 2 h was found to be 88%. The solubility entry in [4] is “Insoluble”; in data set [8] it was > 10 mM. This molecule had an IC50 in data set [5] of 0.0642 µM. In data set [7], the Ratio is reported as 1000. Moreover, at ABCB1 (P-gp), the inhibition at 1 h, 10 µM was < 25%. The “inhibition (INH)” value in [9] was “Not Active”.
Turning to `CCCc1ccc(C(=O)Nc2ccccc2-c2nnn(-c3ccc(OC)cc3)n2)cc1`, at BCRP (ABCG2) [1], the selectivity ratio stood at 2. For the same molecule, the GI50 at 72 h in data set [2] was 77.6 µM; in data set [6] it was 60.9 µM. Besides, the Emax at 2 h on BCRP (ABCG2) [3] came out at 91%. Moreover, the solubility entry in [4] was “Insoluble”; in data set [8], > 10 mM. In [5], this molecule displayed an IC50 of 0.0794 µM. The Ratio in data set [7] stood at 1000. The inhibition at 1 h, 10 µM on ABCB1 (P-gp) is < 25%. Moreover, the “inhibition (INH)” value in data set [9] is on record as “Not Active”.

The term GI50 denotes the concentration giving 50% growth inhibition. Broadly, the solubility is how much of the substance goes into solution per volume. A lower solubility goes with a poorly soluble substance. The IC50 is the concentration that inhibits the measured activity by half. A high value points to a need for much substance. One may read the inhibition as how much of the control response was suppressed.

The values above are taken from ChEMBL document CHEMBL3425464, “HM30181 Derivatives as Novel Potent and Selective Inhibitors of the Breast Cancer Resistance Protein (BCRP/ABCG2)” (J Med Chem, 2015).
